The values that follow come from ChEMBL document CHEMBL4513216, “Probing the Open Global Health Chemical Diversity Library for Multistage-Active Starting Points for Next-Generation Antimalarials” (ACS Infect Dis, 2020).

The series in a line: Toxicity liver stage against HepG2, at 10uM. On the set-up: test concentration 10 uM, cell line HepG2-A16-CD81EGFP. To be noted: human, HepG2-A16-CD81EGFP cells; read-out: INHIBITION
Format: cell-based. Put shortly:
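Uninfected HepG2-A16-CD81EGFP cells, 3 × 10^3 per well, 1536-well, plated on prespotted compound at 10 μM final, parasite-free screening media added to match infected plates; puromycin 10 μM positive, DMSO 0.5% negative; run in parallel with 48 h PbLuc assay at 37 °C, 5% CO2; viability by CellTiter-Glo luminescence, normalized to controls.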
For the compound `COCC(=O)N[C@H](C)c1onc(-c2ccccc2)c1C(=O)O`, the cytotoxicity at 10 µM came out at 0.179%.
The result for `O=C(NC[C@H]1OC[C@@H](NC2CCC(F)(F)CC2)[C@@H]1O)Nc1ccccc1` reads 4.11%; that for `O=C(c1ccno1)N1CCOC[C@H](Oc2ccccc2)C1`, -5.25%; that for `CC[C@H]1CN(S(C)(=O)=O)CC[C@H]1CC(=O)NCCOC`, 2.55%.
Then `COCCCNc1c(-c2ccccc2)c(=O)c1=O`, with 0.409%; and `O=C(O)Cn1ccc(=O)c2cc(F)ccc21`, with -0.0342%; and `O=C(COc1ccc(F)cc1)N1CCCSCC1CN1CCOCC1` (stereo unspecified), with -0.0603%.
Then `CSc1ncccc1C(=O)NCCC(O)c1cc(C)oc1C` (stereo unspecified), with 1.95%.
`Cc1cccc(CN2C[C@@H]3CCCO[C@@H]3[C@H](Nc3ccccn3)C2)n1`: the cytotoxicity at 10 µM amounted to 0.939%.
Take `COCCNC(=O)[C@H]1C[C@@H]2CCN(c3ncccn3)C[C@@H]2O1`: the cytotoxicity at 10 µM was -0.785%.
The result for `Cc1ccc(N2CC[C@H]3OCC[C@@]3(C(=O)N3CCCO3)C2)nn1` reads -1.22%; that for `CS(=O)(=O)N1CC[C@H]2C[C@@H](C(=O)N3CCOCC3)O[C@@H]2C1`, 2.28%.
As to `COc1cc(CNc2ccccc2Cl)ccc1OCC(=O)O`, the cytotoxicity at 10 µM was found to be 6.15%.
For the compound `COc1nsc2nc(C3CCCN3c3ncccn3)ccc12` (stereo unspecified), the cytotoxicity at 10 µM is 10.5%.
As to `Cc1cccc(C)c1Nc1noc2c1CN(C(=O)c1cn(C)cn1)CC2`, the cytotoxicity at 10 µM is 12.9%.
Turning to `Cc1cncc(C2CCN(Cc3ccc(S(C)(=O)=O)cc3)CC2)n1`, the cytotoxicity at 10 µM is -1.03%.
Turning to `c1cnc(C2CCCN(Cc3ccsc3)C2)cn1` (stereo unspecified), the cytotoxicity at 10 µM was -5.67%.
For `OCC(CO)N1CCCC(Cc2ccnc(Nc3ccccn3)c2)C1` (stereo unspecified), the cytotoxicity at 10 µM is -13.5%.
Then `Cc1nnc(NC(=O)C2CSCN2C(=O)C2CCCC2)s1` (stereo unspecified), with -17.1%; and `C[S+]([O-])CCNC(=O)N1CCSC(C)(C)C1` (stereo unspecified), with -0.0105%; and `CC(CN1CCOC1=O)NC(=O)c1cccc2cc[nH]c12` (stereo unspecified), with 6.2%.
`CCSc1ccc(NC(=O)NC2CCc3[nH]ncc3C2)cn1` (stereo unspecified): the cytotoxicity at 10 µM was -3.27%.
Consider `Cc1cccc(-c2noc(CNC(C)Cn3cc(C)cn3)n2)c1` (stereo unspecified), for which the cytotoxicity at 10 µM was -2.87%.
Take `Cc1cn(-c2ccccc2)nc1NS(=O)(=O)c1cc(C(=O)O)ccc1Cl`: the cytotoxicity at 10 µM stood at 13.1%.
With `Cc1nn(C)c(C)c1NC(=O)CNc1cccc(CC(F)(F)F)c1`, the cytotoxicity at 10 µM was -4.83%.
For `Cc1nc(C)c(CN(C)C2CCN(C(=O)OC(C)(C)C)CC2)s1`, the cytotoxicity at 10 µM amounted to 3.51%.
As to `Cc1nn(C)c(C)c1CC(=O)NCc1ccnc(OC2CCCC2)c1`, the cytotoxicity at 10 µM is -0.883%.
Then `COc1ccc(CN2CCNC(=O)CC2)cc1SC(F)(F)F`, with 0.66%; and `COCCC(Cc1cccc(Br)c1)C(N)=O` (stereo unspecified), with 8.42%; and `CCc1sc(C(=O)Nc2cnn(CCN(C)C)c2)cc1C`, with 7.9%.
Take `Cc1nc(CN(C)C2CCN(Cc3cccc4cccnc34)C2)no1` (stereo unspecified): the cytotoxicity at 10 µM was -11.5%.
With `CC(C)OCCN1CCN(c2ccc(CN(C)C)cn2)CC1`, the cytotoxicity at 10 µM is -5.89%.
Consider `COc1c(C(=O)N2CCC(CSc3ccccc3)C2)c(C)nn1C` (stereo unspecified), for which the cytotoxicity at 10 µM came out at 25.6%.
With `Cc1nc(CN(C)C(=O)Nc2cnn(CC3CCCO3)c2)cs1` (stereo unspecified), the cytotoxicity at 10 µM was found to be 5.53%.
As to `O=c1[nH][nH]cc1-c1ccnc(NCCN2CCCC2)n1`, the cytotoxicity at 10 µM was found to be 2.89%.
With `Cc1ccsc1CN1CCC(c2nnc(Cn3cccn3)n2C)CC1`, the cytotoxicity at 10 µM was -2.97%.
For the compound `CC(C)=CCN1CCC(c2nnc(CN3CCN(C)CC3)n2C)CC1`, the cytotoxicity at 10 µM was -7.54%.
Regarding `O=C(Cn1ncc(N2CCNCC2)cc1=O)NCCc1ccc(F)cc1`, the cytotoxicity at 10 µM was 0.342%.
Regarding `O=C(CSc1ccccn1)N1CCC(OCc2cccnc2)CC1`, the cytotoxicity at 10 µM was -3.84%.
As for `c1ccc(CN2CCN(C3CCOC4(CCOCC4)C3)CC2)nc1` (stereo unspecified), the cytotoxicity at 10 µM was -0.971%.
In the case of `O=C(O)c1ccccc1-c1c(-c2ccccc2)ncn1CC1CCCO1` (stereo unspecified), the cytotoxicity at 10 µM was 2.84%.
Then `CCOC(=O)CC1CCCCN1C(=O)c1cnc(C)cn1` (stereo unspecified), with 0.957%; and `COc1cccc(-c2cc(NCCN(C)C)nc3[nH]ccc23)n1`, with -3.97%; and `CCCN(CCc1ccccc1)c1ncnc2oc(C)nc12`, with 8.74%.
In the case of `c1cncc(OCc2nc(C3CC3)nn2-c2ccc3c(c2)OCCO3)c1`, the cytotoxicity at 10 µM was 2.4%.
Then `O=S(=O)(Cc1ccccc1CN1CCOCC(O)C1)c1ccccc1` (stereo unspecified), with -22.8%.
Regarding `c1cc2c(cc1CN1CCCC3(CCOC3)C1)OCO2` (stereo unspecified), the cytotoxicity at 10 µM is 0.447%.
Take `CC(C)c1noc(C2CCCN2C(=O)CN2CCc3ccccc32)n1` (stereo unspecified): the cytotoxicity at 10 µM was -8.76%.
As to `COc1ccc(C(=O)C2CCCN(c3cnccn3)C2)c(C)c1` (stereo unspecified), the cytotoxicity at 10 µM was -2.69%.
Turning to `CCc1ccc2nc(C)cc(C(=O)N3C[C@H]4CCC[C@@]4(CO)C3)c2c1`, the cytotoxicity at 10 µM is -2.37%.
Then `Cc1cc(NC(C)c2csc(C)n2)n2nc(C)c(C)c2n1` (stereo unspecified), with 5.32%.
As to `COCCN(Cc1ccncc1)C(=O)C1COc2c(cccc2OC)C1` (stereo unspecified), the cytotoxicity at 10 µM is -14.6%.
As for `CCc1ccc(CN(C)C(=O)c2cnc3c(c2)nc(N)n3CC)nc1`, the cytotoxicity at 10 µM was -5.55%.
With `O=C(c1cc2ccccc2s1)N1CCC(C(=O)O)(n2cccn2)CC1`, the cytotoxicity at 10 µM stood at 11.3%.
As for `Cc1nn(C)c(C)c1CCC(=O)N1CCCOC(Cn2cccn2)C1` (stereo unspecified), the cytotoxicity at 10 µM was -2.86%.
The result for `COc1ccc(C2CC(=O)Nc3c2nc2n3CCCC2)cc1O` (stereo unspecified) reads -2.53%; that for `CC(C)c1nc(CN2CCCN(c3nccs3)CC2)no1`, -11.5%; that for `OC1(CN2CCOC(CNc3cccnn3)C2)CCCCC1` (stereo unspecified), -4.67%.
On to `Cc1ccc(CNC(=O)N(C)Cc2cnn(C)c2)s1`, for which the cytotoxicity at 10 µM was -11.2%.
Regarding `Cc1nc(-c2ccsc2)ccc1C(=O)NCCCN1CCOCC1`, the cytotoxicity at 10 µM is -13.9%.
On to `CCc1n[nH]c(C2CN(C(=O)c3ccc(Cl)cn3)CCO2)n1` (stereo unspecified), for which the cytotoxicity at 10 µM was -18.3%.
The result for `CS(=O)(=O)NC1CCCN(C(=O)NCc2ccccc2Cl)C1` (stereo unspecified) reads -12.8%; that for `CCn1cc(CN2CCCN(C(=O)c3cc(C)no3)CC2)cn1`, 3.22%; that for `Cc1cc(NC(=O)CCN2CCn3c(C)nnc3C2)no1`, 6.69%.
The result for `Cc1n[nH]c(=O)c2c(NC(=O)CN3CCOCC3C)oc(C)c12` (stereo unspecified) reads -0.219%.
Then `c1cc(OCc2ccc3c(c2)OCCO3)ccc1CNC1CC1`, with -0.73%; and `Cc1ccc(CN2CC[C@H]3[C@H](CC(Cn4cccn4)N3C)C2)s1` (stereo partly specified), with 6.66%; and `CN(Cc1ccco1)C[C@H]1OC[C@@H]2CCN(Cc3cccs3)C[C@@H]21`, with 8.11%.
`O=C(NC1CC1)[C@H]1C[C@H]2OCC[C@H]2N(CC2CCOCC2)C1`: the cytotoxicity at 10 µM turned out to be 2.98%.
The result for `O=C(CO)N1C[C@@H]2CC[C@H]1CN(C1Cc3ccccc3C1)C2` reads -11.3%.
`NC1CCC(n2cc(C(=O)NC3CCc4ccccc4C3)nn2)CC1` (stereo unspecified): the cytotoxicity at 10 µM was -4.42%.
